Activity calls are given as the source filed them. No cut-off for these calls is given here.
Columns and labels:
MDA-MB-231 [1] = assay: Dose required to inhibit cell growth was determined against MDA-MB-231 cell line of human non-hormone dependent breast carcinoma; assay type: functional, cell-based
Summary of the method: (§1)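 Alamar Blue growth assay. (1–5) × 10^3 cells per well preincubated 24 h, then exposed to increasing drug concentrations for 72 h at 37 °C. Medium replaced with PBS containing 20% Alamar Blue, fluorescence read at 485/590 nm. IC50 is the dose inhibiting growth by 50%.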

[2] = molecular target: T1, Glutathione reductase, mitochondrial (Homo sapiens) (UniProt P00390); assay: Glutathione reductase activity was measured after incubation with a conc. of 500 uM; assay type: functional
T1 sequence (whole entry): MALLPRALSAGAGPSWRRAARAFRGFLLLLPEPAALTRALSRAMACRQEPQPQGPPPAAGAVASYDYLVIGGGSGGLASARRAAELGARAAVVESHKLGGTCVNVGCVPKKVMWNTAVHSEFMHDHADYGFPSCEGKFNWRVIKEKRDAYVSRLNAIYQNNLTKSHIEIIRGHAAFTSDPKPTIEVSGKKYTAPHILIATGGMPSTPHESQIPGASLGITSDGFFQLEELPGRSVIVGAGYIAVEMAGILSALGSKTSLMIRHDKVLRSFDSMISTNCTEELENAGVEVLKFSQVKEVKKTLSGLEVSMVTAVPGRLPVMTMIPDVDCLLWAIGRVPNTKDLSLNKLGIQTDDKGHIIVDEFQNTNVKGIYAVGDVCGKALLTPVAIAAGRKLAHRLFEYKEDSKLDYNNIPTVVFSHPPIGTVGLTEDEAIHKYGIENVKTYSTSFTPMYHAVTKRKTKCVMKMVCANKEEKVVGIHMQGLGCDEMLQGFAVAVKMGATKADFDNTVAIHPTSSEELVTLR
Summary of the method: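 Purified glutathione reductase (0.016 U/mL) with 100 µM NADPH, 1 mM EDTA, 1 mg/mL BSA and 500 µM drug (from 2% ethanol solution) in 0.1 M phosphate pH 7.4, preincubated 60 min at 30 °C. GSSG was then added for 60 min at 30 °C. Activity is the […] over 3 min, as % of no-drug control, in triplicate.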

[3] = Alkylating activity by using 4-(4-nitrobenzyl)-pyridine(NBP) colorimetric assay
Summary of the method: (§2)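 NBP colorimetric assay. Drug at 400 nmol/mL in ethanol was mixed with 10% NBP in ethanol and 50 mM sodium acetate pH 4.3, then heated at 80 °C for 60, 90, 120 or 150 min. Samples were chilled and basified with KOH/ethanol, and A570 was read against a drug-free blank. The alkylation rate (A570/min) is the slope of a linear regression of absorbance vs time. Mean ± SD of ≥3 independent experiments.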

MDA-MB-231 [4] = assay: Beta tubulin alkylation activity in MDA-MB-231 cells; assay type: functional, Homo sapiens; parameters: concentration or dose not given beside the values
Summary of the method: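 MDA-MB-231 cells (~5 × 10^6), exponentially growing, exposed to 30 μM compound for 24 h at 37 °C. Lysed in Laemmli buffer, run on 10% SDS-PAGE, immunoblotted with anti-β-tubulin (TUB 2.1, 1:500) and peroxidase anti-mouse secondary, ECL detection. Normal and alkylated band densities integrated to give % alkylated β-tubulin. Representative of three experiments.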

L1210 = assay: Dose required to inhibit cell growth was determined against L1210 cell line of murine lymphocytotic leukemia; assay type: functional, cell-based; conditions: Mus musculus; summary of the method: as §1
HT-29 [5] = assay: Dose required to inhibit cell growth was determined against HT-29 cell line of human adenocarcinoma; assay type: functional, cell-based; summary of the method: as §1
LoVo [6] = assay: Dose to inhibit cell growth determined against LoVo cell line of human adenocarcinoma; assay type: functional, cell-based; summary of the method: as §1
CHO [7] = assay: Dose required to inhibit cell growth was determined against CHO cell line; assay type: functional, cell-based; conditions: Cricetulus griseus; summary of the method: as §1
P388 [8] = assay: Dose required to inhibit cell growth was determined against P388D1 cell line of murine lymphocytotic leukemia; assay type: functional, cell-based; conditions: Mus musculus; summary of the method: as §1
[9] = Glutathione activity was measured after incubation with a conc. of 500 uM
Summary of the method: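 Cell-free thiol assay. GSH 500 µM with 1 mM EDTA and 500 µM drug (from 2% ethanol solution) in 0.1 M phosphate buffer pH 7.4, 60 min at room temperature. DTNB (0.133 mM) was then added and A412 read. Reported as % of no-drug control, in triplicate.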

K562 [10] = assay: Dose required to inhibit cell growth was determined against K562 cell line of chronic myelogenous leukemia; assay type: functional, cell-based; conditions: Homo sapiens; summary of the method: as §1
MDA-MB-231 [11] = assay: DNA damages caused in MDA-MB-231 cells after 2 hr exposure to a concentration of 400 uM; assay type: functional, Homo sapiens
Summary of the method: (§3)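 Growing MDA-MB-231 cells held 2 h at 37 °C in medium with or without 400 μM compound. Cells washed in cold PBS and lysed in Tris/SDS/EDTA/deferoxamine/proteinase K buffer. DNA isolated by salting out, then 3'-end labeled by T4 DNA polymerase nucleotide exchange. Incorporated radioactivity measured by dot filtration, expressed as dCps exchanged/ng DNA. Means ± SD, ≥3 determinations.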

HT-29 [12] = assay: Dose required to inhibit cell growth was determined against HT-29 cell line of human adenocarcinoma; Not active represents IC50 >400 uM; assay type: functional, cell-based
Summary of the method: (§4)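 Alamar Blue growth-inhibition assay. Cells ((1–5) × 10³ per well) were preincubated for 24 h, then exposed to increasing drug concentrations for 72 h at 37 °C. Alamar Blue (20%) was added and fluorescence read at ex 485 / em 590 nm. IC50 is the dose inhibiting growth by 50%. Means of ≥3 independent determinations.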

MDA-MB-231 [13] = assay: Dose required to inhibit cell growth was determined against MDA-MB-231 cell line of human non-hormone dependent breast carcinoma; Not active represents IC50 >400 uM; assay type: functional, cell-based; summary of the method: as §4
CHO [14] = assay: Dose required to inhibit cell growth was determined against CHO cell line; Not active represents IC50 >400 uM; assay type: functional, cell-based; conditions: Cricetulus griseus; summary of the method: as §4
[15] = Alkylating activity by using 4-(4-nitrobenzyl)-pyridine (NBP) colorimetric assay; summary of the method: as §2
MDA-MB-231 [16] = assay: DNA damages caused in MDA-MB-231 cells after 2 hr compound exposure to 400 uM concentration; assay type: functional, Homo sapiens; summary of the method: as §3
K562 [17] = assay: Dose required to inhibit cell growth was determined against K562 cell line of chronic myelogenous leukemia; Not active represents IC50 >400 uM; assay type: functional, cell-based; conditions: Homo sapiens; summary of the method: as §4
LoVo [18] = assay: Dose required to inhibit cell growth was determined against LoVo cell line of human adenocarcinoma; NA= Not active represents IC50 >400 uM; assay type: functional, cell-based; summary of the method: as §4
CHO [19] = assay: Dose required to inhibit cell growth was determined against CHO cell line; NA= Not active represents IC50 >400 uM; assay type: functional, cell-based; conditions: Cricetulus griseus; summary of the method: as §4
P388 [20] = assay: Dose required to inhibit cell growth was determined against P388D1 cell line of murine lymphocytotic leukemia; NA= Not active represents IC50 >400 uM; assay type: functional, cell-based; conditions: Mus musculus; summary of the method: as §4
MDA-MB-231 [21] = assay: Dose required to inhibit cell growth was determined against MDA-MB-231 cell line of human non-hormone dependent breast carcinoma; NA= Not active represents IC50 >400 uM; assay type: functional, cell-based; summary of the method: as §4
HT-29 [22] = assay: Dose required to inhibit cell growth was determined against HT-29 cell line of human adenocarcinoma; NA= Not active represents IC50 >400 uM; assay type: functional, cell-based; summary of the method: as §4

SMILES | IC50 (MDA-MB-231 [1]) [µM] | Activity [2] [%] | Activity [3] [A570 min-1] | Activity (MDA-MB-231 [4]) [%] | IC50 (L1210) [µM] | IC50 (HT-29 [5]) [µM] | IC50 (LoVo [6]) [µM] | IC50 (CHO [7]) [µM] | IC50 (P388 [8]) [µM] | Activity [9] [%] | IC50 (K562 [10]) [µM] | other results
CC(C)c1ccc(NC(=O)NCCCl)cc1 | 2.5 | 100 | 3 | 65 | 1.2 | 5 | 1 | 3.2 | 2.1 | 100 | 1.3 | –
O=C(NCCCl)Nc1ccc2ccccc2c1 | 6.1 | – | – | 47 | 3 | 5.5 | 6.2 | 7.2 | 5.3 | – | 3 | DNA damage (MDA-MB-231 [11]): 1.89 10e7 exchanged dCps (ng of DNA)
CCC(C)c1ccc(NC(=O)NC)cc1 (stereo not given) | – | – | – | – | 62 | – | – | – | – | – | 142 | NA (HT-29 [12]): inactive; NA (MDA-MB-231 [13]): inactive; NA (CHO [14]): inactive
CCC(C)c1ccc(NC(=O)NCCCl)cc1 (stereo not given) | 3.1 | 100 | 3.1 | 76 | 1.3 | 3.6 | 2.2 | 4 | 2.4 | 100 | 1.3 | –
CCNC(=O)Nc1ccc(C(C)C)cc1 | – | – | – | – | 35 | – | – | – | – | – | 142 | NA (HT-29 [12]): inactive; NA (MDA-MB-231 [13]): inactive; NA (CHO [14]): inactive
O=C(O)CCCc1ccc(N(CCCl)CCCl)cc1 [CHLORAMBUCIL] | 80 | – | – | – | 3 | > 100 | 9 | 30 | 7 | – | 11 | DNA damage (MDA-MB-231 [11]): 12.7 10e7 exchanged dCps (ng of DNA); Activity [15]: 39 A570 min-1
CCCCCCc1ccc(NC(=O)NCCCl)cc1 | 15 | 99 | 3.1 | 34 | 5 | 12 | 6.1 | 15 | 8.2 | 100 | 7.1 | DNA damage (MDA-MB-231 [16]): 2.32 10e7 exchanged dCps (ng of DNA)
CC(C)(C)c1ccc(NC(=O)NCCCl)cc1 | 6.2 | 100 | 3.1 | 44 | 3 | 9.1 | 4.1 | 6.3 | 5.2 | 100 | 3.5 | DNA damage (MDA-MB-231 [16]): 2.22 10e7 exchanged dCps (ng of DNA)
CNC(=O)Nc1ccc(C(C)(C)C)cc1 | – | – | – | – | 80 | 196 | – | – | – | – | – | NA (K562 [17]): inactive; NA (MDA-MB-231 [13]): inactive; NA (CHO [14]): inactive
O=C(NCCCl)Nc1ccc(I)cc1 | 5.7 | 98 | – | 44 | 3.8 | 3.9 | 5.4 | 4.8 | 5.4 | 100 | 2.1 | DNA damage (MDA-MB-231 [16]): 2.66 10e7 exchanged dCps (ng of DNA); Activity [15]: 3.1 A570 min-1
CNC(=O)Nc1ccc(C(C)C)cc1 | – | – | – | – | 135 | – | – | – | – | – | 198 | NA (HT-29 [12]): inactive; NA (MDA-MB-231 [13]): inactive; NA (CHO [14]): inactive
Cc1cc(C)nc(NC(=O)NCCCl)c1 | 50 | – | – | – | 144 | – | – | – | – | – | 113 | NA (LoVo [18]): inactive; NA (CHO [19]): inactive; NA (P388 [20]): inactive
O=NN(CCCl)C(=O)NCCCl [CARMUSTINE] | 7.4 | 20 | – | – | 4.5 | 17 | – | 8.2 | 5.9 | 50 | 9 | DNA damage (MDA-MB-231 [11]): 19.9 10e7 exchanged dCps (ng of DNA)
CCCCCc1ccc(NC(=O)NCCCl)cc1 | 12 | 99 | 2.9 | 40 | 5.4 | 12 | 5.2 | 13 | 7.3 | 100 | 6.1 | DNA damage (MDA-MB-231 [16]): 1.93 10e7 exchanged dCps (ng of DNA)
O=C(NCCCl)Nc1cccc2c1CCCC2 | – | – | – | – | 55 | – | – | 56 | – | – | 76 | NA (MDA-MB-231 [21]): inactive; NA (LoVo [18]): inactive; NA (P388 [20]): inactive; NA (HT-29 [22]): inactive
